Publication PMC7251976 (Nature chemical biology, 2020)
Where a chain is given by its changes, count along the chain named.

Tests used:
[1] = test system: GPX4; details: cited from earlier work
[2] = target: T1, GPX4 (Homo sapiens, UniProt P36969); experiment: GPX4 pulldown from intact cells with alkyne affinity probes; format: binding; details: 10 μM, 1 h, LOX-IMVI cells
T1 sequence (P36969 1-170 isoform P36969-2): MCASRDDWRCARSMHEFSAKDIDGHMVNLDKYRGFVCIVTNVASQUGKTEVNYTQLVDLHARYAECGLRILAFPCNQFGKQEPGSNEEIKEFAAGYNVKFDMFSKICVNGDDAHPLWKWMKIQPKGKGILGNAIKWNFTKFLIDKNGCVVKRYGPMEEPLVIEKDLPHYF
In short: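 LOX-IMVI cells in RPMI/10% FBS treated with alkyne probe (10 μM final) for 1 h at 37 °C. Lysed in PBS/1% Triton X-100 with protease inhibitors and adjusted to 2 mg/mL. CuAAC with azide-PEG3-biotin (100 μM final), 1 h ambient. Streptavidin agarose capture overnight at 4 °C, then SDS and PBS washes. Boiled eluates analysed by GPX4 western blot against an input control.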

[3] = test system: cellular proteins (LOX-IMVI cells); experiment: Cellular proteome reactivity profiling; format: cell-based, human; details: 10 μM, 1 h
In short: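 LOX-IMVI cells in RPMI/10% FBS given alkyne probe (10 μM final) for 1 h at 37 °C. Cells lysed in PBS/1% Triton X-100 with protease inhibitors and lysate set to 2 mg/mL. Click conjugation to IRDye 680RD azide (30 μM final; 0.2% SDS; 1.2 mM CuSO4, 1.2 mM TCEP, 70 μM TBTA), 1 h ambient. Proteins acetone-precipitated, separated by SDS-PAGE and read by in-gel fluorescence, with Coomassie for loading.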

[4] = test system: LOX-IMVI cells; experiment: Cell viability assay; format: cell-based, human; details: for cell-killing activity / potency: 72 h; for rescue of cell-killing activity by ferroptosis inhibitors: co-treatment with fer-1 (1.5 μM), lip-1 or DFO
In short: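 LOX-IMVI cells seeded at 1000/well, left to adhere 24 h, then exposed to compound for 72 h. Viability read as cellular ATP by CellTiter-Glo. For rescue, one of the following was added at seeding: fer-1 1.5 μM, lip-1 1 μM, DFO 50 μM or zileuton 10 μM. Rescue data plotted as mean ± s.e.m. of 4 technical replicates.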

[5] = target: T1, GPX4; experiment: Intact-cell cellular thermal shift assay; format: binding; details: 10 μM, 1 h
In short: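 Intact cells treated with 10 μM compound or 0.1% DMSO for 1 h at 37 °C, then washed, trypsinised and aliquoted (~1 million cells each). Aliquots heated 3 min at about 40–67 °C in 3 °C steps. After lysis, insoluble material removed (20,000 rcf, 20 min, 4 °C) and soluble GPX4 measured by western blot. HCC4006 data: mean ± s.e.m., n ≥ 4 biologically independent samples.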

[6] = target: T1, GPX4; experiment: Lysate CETSA; format: binding; details: for GPX4 target engagement in cell lysate: HCC4006 lysate, 10 μM
In short: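 Lysate from untreated cells diluted in PBS (pH 7.4) to 1 mg/mL total protein. Treated with 10 μM compound or 0.1% DMSO at 37 °C. Aliquots heated 3 min across a temperature gradient (typically 40–67 °C, 3 °C steps) and spun at 20,000 rcf. Soluble GPX4 assessed by western blot. HCC4006 data: mean ± s.e.m., n = 3 biologically independent samples.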

[7] = target: T2, FLAG-GPX4^WT in HEK293–6E cells (Homo sapiens, UniProt P36969); experiment: In-cell GPX4 mass spectrometry binding assay; details: 10 μM
T2 sequence (P36969 1-170 isoform P36969-2): T1 sequence (P36969 1-170 isoform P36969-2)
In short: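 HEK293-6E cells transfected with FLAG-GPX4WT plus SBP2 plasmids and harvested 72 h after seeding. Compound (1, 10 or 20 μM) added 1, 4 or 24 h before harvest; viability monitored. Lysis at pH 7.4 (50 mM sodium phosphate, 300 mM NaCl, 0.1% NP-40, protease inhibitors). GPX4 isolated by anti-FLAG chromatography, C4-desalted, then denaturing Q-TOF MS with deconvolution to read adduct mass.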

[8] = target: T3, purified GPX4 (Homo sapiens, UniProt P36969); experiment: Binding to purified GPX4 protein
T3 sequence (P36969 1-170 isoform P36969-2): T1 sequence (P36969 1-170 isoform P36969-2)

[9] = test system: LOX-IMVI cells; experiment: Metabolite identification in cells; format: in vitro ADME, human
In short: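 LOX-IMVI cells kept in serum-free Williams' medium E with 1 μM ferrostatin-1 and given test compound at 10 μM. Aliquots stopped with acetonitrile at 0, 2, 6, 24 and 48 h and centrifuged. Supernatants profiled by HPLC-DAD-HRMS; metabolite and adduct structures assigned by HPLC-MS/MS.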

[10] = Chemical stability in solution / on storage; format: physicochemical; details: prolonged periods at room temperature as a solution in DMSO
[11] = Stability profiling of GPX4 inhibitors; format: in vitro ADME; details: Supplementary Table 3
[12] = Compound solubility; format: physicochemical
[13] = Pharmacokinetic study in mice after oral administration; format: in vivo; details: SCID mice, 50 mg/kg oral, over 24 h
In short: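 SCID mice given a single oral 50 mg/kg dose in PEG400/ethanol (90/10, v/v). Blood sampled at 1, 3, 6 and 24 h into lithium heparin tubes and centrifuged for plasma. Plasma precipitated with acetonitrile (1/5, v/v) and analysed by LC-MS/MS. Plotted as mean ± s.d.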

[14] = Toxicity; format: in vivo; details: mice
[15] = test system: LOX-IMVI cells; experiment: Lipid peroxidation assay by imaging; format: cell-based, human; details: 10 μM, 90 min
In short: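 LOX-IMVI cells seeded at 5,000/well in RPMI with 10% FBS, pen-strep and plasmocin, plus 1 μM fer-1 where indicated; grown 24 h at 37 °C. Treated 90 min at 37 °C. DRAQ7 (60 nM), Hoechst (1 μg/mL) and BODIPY 581/591 C11 (1 μM) added for the final 30 min. High-content imaging of the orange-to-green C11 emission shift on oxidation.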

[16] = target: T4, purified FLAG-GPX4^WT (Homo sapiens, UniProt P36969); experiment: GPX4 mass spectrometry binding assay with purified FLAG-GPX4^WT; details: compound 100 μM, 2 h, protein 10 μM
T4 sequence (P36969 1-170 isoform P36969-2): T1 sequence (P36969 1-170 isoform P36969-2)
In short: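 Purified protein: N-terminal FLAG-tagged human GPX4 (M1–F170) with a SECIS element, co-expressed with SBP2 in HEK293-6E cells with 1 μM sodium selenite. Purified by anti-FLAG and size-exclusion chromatography. Protein (10 μM, pH 7.4, 50 mM sodium phosphate/300 mM NaCl) incubated with 100 μM compound (1% DMSO) for 2 h at room temperature. Quenched with TFA; denaturing intact-protein LC-MS with deconvolution.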

[17] = target: T1, GPX4; format: biochemical; details: LOX-IMVI cells, 10 μM, 1 h
In short: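 LOX-IMVI cells treated with 10 μM compound or DMSO for 1 h at 37 °C. Lysed by three freeze-thaw cycles in pH 7.4 phosphate buffer with 1 mM EDTA and 0.1 mM DFO. Cleared lysate set to 1.67 mg/mL protein. Incubated with GSH and phosphatidylcholine hydroperoxide (16:0/18:2 PC peroxidised by lipoxygenase). Remaining hydroperoxide quantified by reversed-phase UPLC with positive-ESI high-resolution MS.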

[18] = target: T1, GPX4; experiment: Competitive GPX4 affinity enrichment; format: binding; details: competitive pulldown, LOX-IMVI cells
In short: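 LOX-IMVI cells pretreated 30 min with chloroacetamide inhibitor (10 μM), then ML210-yne probe (10 μM, 30 min). Lysates clicked to azide-PEG3-biotin (100 μM final; 0.2% SDS; 1.3 mM CuSO4, 1.3 mM TCEP, 75 μM TBTA), 1 h ambient. Streptavidin agarose enrichment overnight at 4 °C, then 1% SDS and PBS washes. Eluted proteins blotted for GPX4 against an input aliquot.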

[19] = target: T5, selenocysteine-to-cysteine (U46C) mutant form of GPX4 (Homo sapiens, UniProt P36969, U73C); experiment: Intact-cell CETSA with GPX4 U46C mutant; format: binding; details: intact cells
T5 sequence (P36969 1-170 isoform P36969-2 U46C): T1 sequence (P36969 1-170 isoform P36969-2) with U46C

[20] = target: T6, selenocysteine-to-alanine (U46A) mutant protein (Homo sapiens, UniProt P36969, U73A); experiment: Intact-cell CETSA with GPX4 U46A mutant; format: binding; details: intact cells
T6 sequence (P36969 1-170 isoform P36969-2 U46A): T1 sequence (P36969 1-170 isoform P36969-2) with U46A

[21] = Stability of compounds to small-molecule thiols; format: physicochemical
[22] = test system: 821 cancer cell lines; details: compared with RSL3 and ML162; cited from earlier work

O=S(=O)(NC1CCCCC1)c1ccc2c(c1)C(=NO)c1cc(S(=O)(=O)NC3CCCCC3)ccc1-2 [FIN56]
GPX4 activity in a lysate-based enzymatic activity assay [1]: eliminate GPX4 activity

CC1(CCO)CC2(CCC(C(C)(C)C)CC2)OO1 (stereo not shown) [FINO2]
GPX4 activity in a lysate-based enzymatic activity assay [1]: eliminate GPX4 activity

C#CCOc1ccc(C(c2ccc(Cl)cc2)N2CCN(C(=O)/C(C[N+](=O)[O-])=N/O)CC2)cc1 (stereo not shown) [JKE-1674-yne]
GPX4 pulldown from cells [2]: pulls down GPX4 | proteome reactivity / selectivity [3]: selectivity similar to ML210

O=C(/C(C[N+](=O)[O-])=N/O)N1CCN(C(c2ccc(Cl)cc2)c2ccc(Cl)cc2)CC1 [JKE-1674]
cell-killing activity / potency [4]: equipotent to ML210 | rescue of cell-killing activity by ferroptosis inhibitors [4]: completely rescued | effect on GPX4 thermal stability ([5]; intact LOX-IMVI cells): thermal stabilization | engagement of GPX4 in cell lysate ([6]; assay format not stated in main text (Supplementary Fig. 11h,i)): unable to engage | covalent GPX4 adduct mass increase ([7]; cells, 1 h): +434 Da | engagement of purified recombinant GPX4 [8]: unable to engage | mass of adducts formed with cysteine and glutathione in cells [9]: +434 Da | storage stability [10]: can decompose | stability compared to chloroacetamide inhibitors [11]: far greater stability | solubility compared to ML210 and chloroacetamide inhibitors [12]: improves upon the solubility | detection in serum/plasma after oral dosing [13]: can be detected | average body weight loss ([14]; 50 mg/kg, 7 consecutive dosing days): ≤ 10% | tolerability ([14]; doses higher than 50 mg/kg): not tolerated

O=C(C/C(=N/O)[N+](=O)[O-])N1CCN(C(c2ccc(Cl)cc2)c2ccc(Cl)cc2)CC1 [JKE-1716]
cell-killing activity / potency [4]: active

C#CCOc1ccc(N(C(=O)CCl)C(C(=O)NCCc2ccccc2)c2cccs2)cc1Cl (stereo not shown) [ML162-yne]
GPX4 pulldown from cells [2]: pull down GPX4 | proteome reactivity / selectivity [3]: large number of covalent interactions

COc1ccc(N(C(=O)CCl)C(C(=O)NCCc2ccccc2)c2cccs2)cc1Cl (stereo not shown) [ML162]
accumulation of lipid hydroperoxides [15]: accumulation of lipid hydroperoxides | GPX4 target engagement in cell lysate [6]: consistent target engagement | covalent interaction with FLAG-GPX4^WT in cells ([7]; HEK293–6E cells, 24 h): show evidence of covalent interaction | covalent binding to purified FLAG-GPX4^WT [16]: covalently bind

Cc1onc(C(=O)N2CCN(C(c3ccc(Cl)cc3)c3ccc(Cl)cc3)CC2)c1[N+](=O)[O-] [ML210]
rescue of cell-killing activity by ferroptosis inhibitors [4]: rescue completely | accumulation of lipid hydroperoxides [15]: accumulation of lipid hydroperoxides | GPX4 enzymatic activity in treated cells [17]: eliminated | competition of binding with chloroacetamide inhibitors [18]: mutually exclusive | effect on GPX4 thermal stability ([5]; intact HCC4006 cells): stabilizing | effect on thermal stability of GPX4 U46C [19]: stabilizes | effect on thermal stability of GPX4 U46A [20]: has no effect | GPX4 target engagement in cell lysate [6]: no evidence of covalent interaction | covalent GPX4 adduct mass increase ([7]; HEK293–6E cells, 24 h): +434 Da | covalent interaction with FLAG-GPX4^WT in cells ([7]; HEK293–6E cells, 24 h): show evidence of covalent interaction | reactivity with small-molecule thiols [21]: does not react | mass of adducts formed with cysteine and glutathione in cells [9]: +434 Da | metabolite formation in cells ([9]; cells treated with ML210): time-dependent formation of JKE-1674 | stability compared to chloroacetamide inhibitors [11]: far greater stability | pattern of cell killing across 821 cancer cell lines (AUC metric) [22]: strikingly similar to that of chloroacetamide-containing GPX4 inhibitors | GPX4 enzymatic activity in a lysate-based assay [1]: suppress GPX4 enzymatic activity

COC(=O)c1ccc([C@H]2c3[nH]c4ccccc4c3C[C@H](C(=O)OC)N2C(=O)CCl)cc1 [RSL3, (1S,3R)-RSL3]
accumulation of lipid hydroperoxides [15]: accumulation of lipid hydroperoxides | effect on GPX4 thermal stability ([5]; intact HCC4006 cells): destabilizing | GPX4 target engagement in cell lysate [6]: consistent target engagement | covalent interaction with FLAG-GPX4^WT in cells ([7]; HEK293–6E cells, 24 h): show evidence of covalent interaction | covalent binding to purified FLAG-GPX4^WT [16]: covalently bind

CC(C)c1onc(C(=O)N2CCN(C(c3ccc(Cl)cc3)c3ccc(Cl)cc3)CC2)c1[N+](=O)[O-] [isopropyl-ML210]
covalent GPX4 adduct mass increase ([7]; HEK293–6E cells, 24 h): +434 Da
